Test results: ChEMBL document CHEMBL1143652, “Joys of molecules. 2. Endeavors in chemical biology and medicinal chemistry” (J Med Chem, 2005); call rule not given here
Values after ≈ are worked out from the molar mass of the structure shown.

Assays:
[1] = Inhibitory concentration against LN229 cell proliferation; type: functional, cell-based; conditions: Homo sapiens, LN-229
[2] = target: T1, Peroxisome proliferator-activated receptor delta (Homo sapiens, UniProt Q03181); experiment: Effective concentration towards PPAR delta
[3] = target: T1, Peroxisome proliferator-activated receptor delta; experiment: Effective concentration against PPAR delta receptor
[4] = target: Polyunsaturated fatty acid 5-lipoxygenase (Homo sapiens, UniProt P09917); experiment: Effective concentration required to inhibit 5-lipoxygenase by 50%
[5] = target: T2, Sodium channel alpha subunits; brain (Types I, II, III) (Homo sapiens, UniProt P35498+Q99250+Q9NY46); experiment: Inhibitory concentration against synaptosome using [3H]PbTx-3
T2 sequence (Q99250 whole entry, looked up, other chains not shown): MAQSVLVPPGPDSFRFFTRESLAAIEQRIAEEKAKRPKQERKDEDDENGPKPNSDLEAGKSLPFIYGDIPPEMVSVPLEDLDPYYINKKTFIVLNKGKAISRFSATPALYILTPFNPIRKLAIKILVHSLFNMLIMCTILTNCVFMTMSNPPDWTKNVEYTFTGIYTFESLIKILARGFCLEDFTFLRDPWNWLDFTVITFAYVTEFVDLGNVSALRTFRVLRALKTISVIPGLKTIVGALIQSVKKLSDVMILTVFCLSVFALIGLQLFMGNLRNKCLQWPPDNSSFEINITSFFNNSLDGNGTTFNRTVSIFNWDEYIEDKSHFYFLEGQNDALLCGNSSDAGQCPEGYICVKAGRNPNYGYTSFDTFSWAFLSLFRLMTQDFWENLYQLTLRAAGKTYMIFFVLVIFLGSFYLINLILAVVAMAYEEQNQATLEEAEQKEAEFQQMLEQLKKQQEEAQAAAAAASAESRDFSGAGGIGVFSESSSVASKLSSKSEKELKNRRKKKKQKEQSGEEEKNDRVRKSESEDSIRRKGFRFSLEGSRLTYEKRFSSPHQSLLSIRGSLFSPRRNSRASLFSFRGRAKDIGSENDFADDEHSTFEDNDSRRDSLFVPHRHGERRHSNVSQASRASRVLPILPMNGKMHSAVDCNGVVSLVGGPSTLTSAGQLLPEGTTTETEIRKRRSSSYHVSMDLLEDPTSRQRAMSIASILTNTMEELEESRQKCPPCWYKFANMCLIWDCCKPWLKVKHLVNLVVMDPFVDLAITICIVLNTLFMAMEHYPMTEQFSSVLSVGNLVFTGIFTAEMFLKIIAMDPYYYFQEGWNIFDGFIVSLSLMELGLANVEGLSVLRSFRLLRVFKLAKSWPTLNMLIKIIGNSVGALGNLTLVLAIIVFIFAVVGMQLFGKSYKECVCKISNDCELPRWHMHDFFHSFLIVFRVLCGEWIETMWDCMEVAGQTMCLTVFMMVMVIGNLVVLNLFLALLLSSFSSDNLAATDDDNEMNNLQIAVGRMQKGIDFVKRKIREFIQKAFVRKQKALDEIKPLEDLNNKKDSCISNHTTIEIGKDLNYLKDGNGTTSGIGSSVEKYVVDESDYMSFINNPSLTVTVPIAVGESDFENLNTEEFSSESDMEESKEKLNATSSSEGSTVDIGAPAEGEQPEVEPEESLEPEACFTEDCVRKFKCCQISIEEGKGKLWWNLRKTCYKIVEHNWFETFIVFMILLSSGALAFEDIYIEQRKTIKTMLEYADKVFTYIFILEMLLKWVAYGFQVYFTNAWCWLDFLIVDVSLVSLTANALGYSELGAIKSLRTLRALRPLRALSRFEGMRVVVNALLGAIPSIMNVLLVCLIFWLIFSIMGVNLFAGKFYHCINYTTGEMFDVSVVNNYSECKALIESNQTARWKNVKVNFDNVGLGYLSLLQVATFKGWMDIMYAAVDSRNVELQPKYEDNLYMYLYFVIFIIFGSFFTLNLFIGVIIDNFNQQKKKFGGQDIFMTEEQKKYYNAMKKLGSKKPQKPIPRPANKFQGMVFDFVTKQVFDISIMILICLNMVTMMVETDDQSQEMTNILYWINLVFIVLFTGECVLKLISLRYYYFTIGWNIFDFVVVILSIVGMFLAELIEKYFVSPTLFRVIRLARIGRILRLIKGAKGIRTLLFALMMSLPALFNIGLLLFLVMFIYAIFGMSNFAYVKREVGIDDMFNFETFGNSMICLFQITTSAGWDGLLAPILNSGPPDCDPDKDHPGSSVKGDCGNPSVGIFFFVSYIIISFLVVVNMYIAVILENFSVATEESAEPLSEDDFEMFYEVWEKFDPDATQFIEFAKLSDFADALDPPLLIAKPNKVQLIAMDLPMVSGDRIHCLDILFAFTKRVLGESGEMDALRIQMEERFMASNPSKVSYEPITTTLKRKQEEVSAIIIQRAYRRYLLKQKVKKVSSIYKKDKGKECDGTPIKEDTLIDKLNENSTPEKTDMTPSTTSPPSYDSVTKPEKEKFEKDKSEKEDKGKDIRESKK
T2 sequence (Q9NY46 whole entry, looked up, other chains not shown): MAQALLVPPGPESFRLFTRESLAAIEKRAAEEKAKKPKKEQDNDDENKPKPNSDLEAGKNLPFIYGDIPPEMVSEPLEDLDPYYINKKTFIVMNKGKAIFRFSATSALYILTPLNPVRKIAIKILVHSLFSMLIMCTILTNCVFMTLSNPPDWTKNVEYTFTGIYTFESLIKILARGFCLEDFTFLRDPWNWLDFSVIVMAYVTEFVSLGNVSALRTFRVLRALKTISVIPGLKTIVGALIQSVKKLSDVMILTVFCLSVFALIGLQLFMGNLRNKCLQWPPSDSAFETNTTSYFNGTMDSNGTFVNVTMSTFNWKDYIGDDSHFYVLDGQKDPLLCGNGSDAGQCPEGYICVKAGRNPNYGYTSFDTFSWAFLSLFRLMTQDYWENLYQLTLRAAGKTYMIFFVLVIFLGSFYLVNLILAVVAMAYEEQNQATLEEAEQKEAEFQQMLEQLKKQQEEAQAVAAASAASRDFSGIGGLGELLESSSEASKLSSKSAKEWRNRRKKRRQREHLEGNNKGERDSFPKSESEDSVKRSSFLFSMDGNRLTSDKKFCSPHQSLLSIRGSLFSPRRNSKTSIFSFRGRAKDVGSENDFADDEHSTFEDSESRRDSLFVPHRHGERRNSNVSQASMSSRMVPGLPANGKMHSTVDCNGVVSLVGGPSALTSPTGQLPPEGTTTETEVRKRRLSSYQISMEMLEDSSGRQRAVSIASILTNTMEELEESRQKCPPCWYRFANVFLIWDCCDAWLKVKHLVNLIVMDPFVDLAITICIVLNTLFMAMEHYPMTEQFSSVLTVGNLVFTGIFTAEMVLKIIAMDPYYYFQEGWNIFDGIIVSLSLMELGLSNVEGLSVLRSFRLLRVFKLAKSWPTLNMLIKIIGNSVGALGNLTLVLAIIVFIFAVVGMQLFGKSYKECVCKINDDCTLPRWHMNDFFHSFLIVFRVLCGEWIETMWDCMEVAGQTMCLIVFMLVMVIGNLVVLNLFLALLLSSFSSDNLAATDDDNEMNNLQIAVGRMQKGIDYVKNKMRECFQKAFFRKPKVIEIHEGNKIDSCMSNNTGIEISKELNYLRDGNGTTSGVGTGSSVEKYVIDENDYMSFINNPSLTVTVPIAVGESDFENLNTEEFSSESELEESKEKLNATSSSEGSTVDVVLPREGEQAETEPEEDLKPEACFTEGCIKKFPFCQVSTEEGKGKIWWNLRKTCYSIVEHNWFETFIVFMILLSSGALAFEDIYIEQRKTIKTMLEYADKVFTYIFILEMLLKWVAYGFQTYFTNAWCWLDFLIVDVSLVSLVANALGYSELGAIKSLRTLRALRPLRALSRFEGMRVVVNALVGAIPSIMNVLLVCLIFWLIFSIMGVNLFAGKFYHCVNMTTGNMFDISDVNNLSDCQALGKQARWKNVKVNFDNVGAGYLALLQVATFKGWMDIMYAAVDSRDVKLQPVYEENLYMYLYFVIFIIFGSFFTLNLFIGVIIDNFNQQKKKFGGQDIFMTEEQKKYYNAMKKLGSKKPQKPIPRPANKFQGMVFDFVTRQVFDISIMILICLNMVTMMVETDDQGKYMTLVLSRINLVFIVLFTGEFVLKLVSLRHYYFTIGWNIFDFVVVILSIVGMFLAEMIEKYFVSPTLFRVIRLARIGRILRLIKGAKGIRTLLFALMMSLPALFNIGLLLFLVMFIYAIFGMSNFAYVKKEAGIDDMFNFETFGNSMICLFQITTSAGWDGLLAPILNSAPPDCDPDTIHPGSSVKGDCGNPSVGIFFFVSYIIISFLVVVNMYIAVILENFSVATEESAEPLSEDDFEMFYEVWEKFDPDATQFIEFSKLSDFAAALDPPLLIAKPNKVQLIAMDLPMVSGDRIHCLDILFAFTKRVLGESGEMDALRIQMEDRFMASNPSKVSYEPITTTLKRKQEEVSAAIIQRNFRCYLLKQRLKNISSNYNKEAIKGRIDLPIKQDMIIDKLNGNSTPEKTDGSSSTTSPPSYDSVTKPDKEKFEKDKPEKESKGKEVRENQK

[6] = target: T2, Sodium channel alpha subunits; brain (Types I, II, III); experiment: Inhibitory concentration against synaptosomes using [3H]PbTx-3; type: subcellular
[7] = target: T2, Sodium channel alpha subunits; brain (Types I, II, III)
[8] = target: T3, Integrin alpha-IIb/beta-3 (Homo sapiens, UniProt P05106+P08514); experiment: Inhibitory concentration against integrin alpha-2b beta3; type: protein-complex assay
[9] = target: T3, Integrin alpha-IIb/beta-3; experiment: Inhibitory concentration against alpha IIb beta-3 receptor; type: protein-complex assay
[10] = test system: MOLT-4; experiment: Inhibitory concentration against MOLT-4 human T-cells; type: functional, cell-based
[11] = test system: MOLT-4; experiment: Inhibitory concentration against MOLT-4 human T-cells; 10e-11; type: functional, cell-based
[12] = test system: OVCAR-3; experiment: Cytotoxicity by measuring inhibitory concentration against ovcar-3 tumor cell line; type: functional, cell-based, Homo sapiens; conditions: Homo sapiens, OVCAR-3
[13] = test system: OVCAR-3; experiment: Cytotoxicity by measuring inhibitory concentration against ovcar-3 tumor cell line; 10e-10; type: functional, cell-based; conditions: Homo sapiens
[14] = target: Peptidyl-prolyl cis-trans isomerase FKBP1A (Homo sapiens, UniProt P62942); experiment: Inhibitory concentration against binding to FKBP12
Sequence of Peptidyl-prolyl cis-trans isomerase FKBP1A (P62942 whole entry): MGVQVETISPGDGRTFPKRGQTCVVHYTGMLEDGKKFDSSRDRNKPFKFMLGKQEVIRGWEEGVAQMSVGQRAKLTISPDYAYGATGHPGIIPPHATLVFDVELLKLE

[15] = test system: P388; experiment: Cytotoxicity against P-388 cancer cell line; type: functional, Homo sapiens; conditions: Mus musculus, read-out: ED50 (the source's name)
[16] = test system: P388; experiment: Cytotoxicity against leukemia P-388 tumor cells; type: functional; conditions: Mus musculus, read-out: ED50 (the source's name)
[17] = target: T4, Bile acid receptor (Homo sapiens, UniProt Q96RI1); experiment: Effective concentration against farnesoid X receptor (FXR); range is 5-10 uM
T4 sequence (Q96RI1 whole entry): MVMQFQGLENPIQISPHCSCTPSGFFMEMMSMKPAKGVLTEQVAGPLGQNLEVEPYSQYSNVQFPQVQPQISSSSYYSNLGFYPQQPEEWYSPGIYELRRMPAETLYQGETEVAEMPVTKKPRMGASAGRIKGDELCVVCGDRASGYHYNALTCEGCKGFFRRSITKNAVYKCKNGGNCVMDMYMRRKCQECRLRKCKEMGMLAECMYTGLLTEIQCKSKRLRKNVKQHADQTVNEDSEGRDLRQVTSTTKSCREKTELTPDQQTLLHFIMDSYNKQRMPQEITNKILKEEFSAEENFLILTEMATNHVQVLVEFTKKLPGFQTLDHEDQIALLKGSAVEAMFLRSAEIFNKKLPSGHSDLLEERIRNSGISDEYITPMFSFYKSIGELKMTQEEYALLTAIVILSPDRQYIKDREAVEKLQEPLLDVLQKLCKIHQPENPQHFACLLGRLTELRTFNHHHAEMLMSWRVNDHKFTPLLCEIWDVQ

[18] = target: T4, Bile acid receptor; experiment: Effective concentration towards farnesoid X receptor (FXR); Range is 5-10 uM
[19] = test system: OVCAR-3; experiment: Cytotoxicity by measuring inhibitory concentration against ovcar-3 tumor cell line; Inactive; type: functional, cell-based, Homo sapiens
[20] = test system: MCF7; experiment: Inhibitory concentration against MCF-7 human breast carcinoma cell line; Inactive upto 1 uM; type: functional, cell-based
[21] = test system: PC-3; experiment: Inhibitory concentration against PC-3 human prostate carcinoma cell line; Inactive upto 1 uM; type: functional, cell-based
[22] = test system: 1A9/ptx-10; experiment: Inhibitory concentration against 1A9/PTX10 cell line; Inactive upto 1 uM; type: functional, cell-based, Homo sapiens
[23] = test system: A2780; experiment: Inhibitory concentration against A2780/AD10 cell line; Inactive upto 1 uM; type: functional, cell-based, Homo sapiens
[24] = test system: A549; experiment: Inhibitory concentration against A549 human lung carcinoma cell line; Inactive upto 1 uM; type: functional, cell-based
[25] = test system: 1A9; experiment: Inhibitory concentration against 1A9 human ovarian carcinoma cell line; Inactive upto 1 uM; type: functional, cell-based
[26] = target: Tubulin beta-4B chain (Homo sapiens) (UniProt P68371); experiment: (§1) Tubulin polymerization at a concentration of 100 uM incubated for 90 minutes; type: functional
Sequence of Tubulin beta-4B chain (Homo sapiens) (P68371 whole entry): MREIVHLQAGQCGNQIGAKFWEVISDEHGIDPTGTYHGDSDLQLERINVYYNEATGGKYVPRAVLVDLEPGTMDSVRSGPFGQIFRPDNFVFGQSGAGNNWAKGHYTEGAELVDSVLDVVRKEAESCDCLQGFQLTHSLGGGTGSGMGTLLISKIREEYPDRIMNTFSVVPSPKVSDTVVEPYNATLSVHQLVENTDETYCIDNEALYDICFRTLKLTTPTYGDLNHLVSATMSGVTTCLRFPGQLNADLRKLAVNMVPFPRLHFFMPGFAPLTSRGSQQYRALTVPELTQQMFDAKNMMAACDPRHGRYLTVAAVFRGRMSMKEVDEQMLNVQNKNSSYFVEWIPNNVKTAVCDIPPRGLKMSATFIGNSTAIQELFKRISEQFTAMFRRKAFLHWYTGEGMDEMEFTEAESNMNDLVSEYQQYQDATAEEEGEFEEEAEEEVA
How it was run: (§2)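 Tubulin polymerization was read as percent polymerization, with test drug at 100 µM and a 90 min incubation.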

[27] = target: Tubulin beta-4B chain (Homo sapiens) (UniProt P68371); experiment: as §1; how it was run: as §2
[28] = test system: 1A9; experiment: Inhibitory concentration against human ovarian 1A9 tumor cells; type: functional, cell-based
[29] = test system: Gallus gallus; experiment: In vivo inhibition of angiogenesis in the chick chorioallantoic membrane (CAM) assay; type: functional
[30] = test system: A549; experiment: Inhibitory concentration against A549 human lung carcinoma cell line; Range is 2-5 nM; type: functional, cell-based
[31] = test system: 1A9/ptx-10; experiment: Inhibitory concentration against 1A9/PTX10 cell line; Range is 2-5 nM; type: functional, cell-based; conditions: Homo sapiens
[32] = test system: A2780; experiment: Inhibitory concentration against A2780/AD10 cell line; Range is 2-5 nM; type: functional, cell-based; conditions: Homo sapiens
[33] = test system: 1A9; experiment: Inhibitory concentration against 1A9 human ovarian carcinoma cell line; Range is 2-5 nM; type: functional, cell-based
[34] = test system: MCF7; experiment: Inhibitory concentration against MCF-7 human breast carcinoma cell line; Range is 2-5 nM; type: functional, cell-based
[35] = test system: PC-3; experiment: Inhibitory concentration against PC-3 human prostate carcinoma cell line; Range is 2-5 nM; type: functional, cell-based
[36] = test system: PC-3; experiment: Inhibitory concentration against PC-3 human prostate carcinoma cell line; Range is 10-15 nM; type: functional, cell-based
[37] = test system: MCF7; experiment: Inhibitory concentration against MCF-7 human breast carcinoma cell line; Range is 10-15 nM; type: functional, cell-based
[38] = test system: A2780; experiment: Inhibitory concentration against A2780/AD10 cell line; Range is 10-15 nM; type: functional, cell-based; conditions: Homo sapiens
[39] = test system: 1A9/ptx-10; experiment: Inhibitory concentration against 1A9/PTX10 cell line; Range is 10-15 nM; type: functional, cell-based; conditions: Homo sapiens
[40] = test system: A549; experiment: Inhibitory concentration against A549 human lung carcinoma cell line; Range is 10-15 nM; type: functional, cell-based
[41] = test system: 1A9; experiment: Inhibitory concentration against 1A9 human ovarian carcinoma cell line; Range is 10-15 nM; type: functional, cell-based

COc1c(C(C)n2cnc3ncccc32)ccc2c1C=CC(C)(C)O2 (stereo not given)
IC50 [1]: 26000 nM

CC(C)N(Cc1cccc2c1OC(C)(C)C=C2)C(=O)c1ccc(-c2ccccc2)cc1
EC50 [2]: 1000 nM
EC50 [3]: 1 nM

O=C(O)CCC[C@H](O)\C=C/C=C/C=C/[C@H](O)C/C=C\CCCCC(F)(F)F
EC50 [4]: 3 nM

C=C(C=O)C[C@@H]1C[C@H](O)[C@]2(C)O[C@@H]3C[C@@H]4O[C@@H]5C[C@]6(C)O[C@]7(C)CC[C@@H]8O[C@@H]9C[C@]%10(C)O[C@@H]%11C(C)=CC(=O)O[C@H]%11C[C@H]%10O[C@H]9C[C@@H](C)[C@H]8O[C@H]7C[C@H]6O[C@@]5(C)C/C=C\[C@H]4O[C@H]3C[C@H]2O1 [BREVETOXIN B]
IC50 [5]: 15.02 nM
IC50 [6]: 15.02 nM
Binding [7]: 18 nM

N=C(N)N1CCN(c2ccc(C(=O)NC[C@H](NS(=O)(=O)c3c(O)ccc4ccccc34)C(=O)O)cc2[N+](=O)[O-])CC1
IC50 [8]: 14 nM
IC50 [9]: 14 nM

COC(=O)N/C(C)=C1/C(=C/COC(=O)c2ccc([N+](=O)[O-])cc2)[C@@](O)(CC=O)C#C/C=C\C#C[C@@H]1O
IC50 [10]: 0.044 nM
IC50 [11]: 0.044 nM

CC(=O)OC1C(=O)[C@@]2(C)[C@H]([C@H](OC(=O)c3ccsc3)[C@]3(O)C[C@H](OC(=O)[C@H](O)[C@@H](NC(=O)c4ccccc4)c4ccccc4)C(C)=C1C3(C)C)[C@]1(OC(C)=O)CO[C@@H]1C[C@@H]2O (stereo not given in full)
IC50 [12]: 0.671 nM
IC50 [13]: 0.67 nM

CO[C@H]1C[C@@H]2CC[C@@H](C)[C@@](O)(O2)C(=O)C(=O)N2CCCC[C@H]2C(=O)N[C@H](CCc2ccccc2)C(=O)NCC(=O)N(C)CC(=O)O[C@H]1C
IC50 [14]: 9.6 nM

CC(C)=CC[C@@H]1C(=O)C2=C(OC(C)(C)C=C2)C(=O)[C@@]12OC(=O)C1=C[C@]3(O)C[C@H]4C(C)(C)OC(CC=C(C)C)(C3=O)[C@]14O2 [LATERIFLORONE]
EC50 [15]: 5.4 µg/mL (≈ 9.33 µM)
EC50 [16]: 5.4 µg/mL (≈ 9.33 µM)

COc1c(CN(C(=O)C2CC2)c2ccccc2)ccc2c1OC(C)(C)C=C2
EC50 [17]: 10000 nM
EC50 [18]: 10000 nM

CC(=O)O[C@@H]1C2=C(C)[C@H](OC(=O)[C@H](O)[C@@H](NC(=O)c3ccccc3)c3ccccc3)C[C@@](O)([C@@H](OC(=O)c3ccccc3)c3ccccc3[C@H]1OC(C)=O)C2(C)C
IC50 [19]: Not Active

CC(C)[C@H](O)C(=O)N[C@H]1Cc2ccc(O)c(c2)[C@]2(C(=O)Nc3ccccc32)C2=C(CO)N=C(O2)[C@H](C(C)C)NC1=O
IC50 [20]: Inactive
IC50 [21]: Inactive
IC50 [22]: Inactive
IC50 [23]: Inactive
IC50 [24]: Inactive
IC50 [25]: Inactive

CC(C)[C@@H]1NC(=O)[C@@H](NC(=O)OCc2ccccc2)Cc2ccc3c(c2)[C@]2(C4=C(C=O)N=C1O4)c1cccc(Br)c1N[C@@H]2O3
IC50 [20]: Inactive
IC50 [21]: Inactive
IC50 [22]: Inactive
IC50 [23]: Inactive
IC50 [24]: Inactive
IC50 [25]: Inactive

CO[C@]12C=C[C@](C)(O1)[C@@H](OC(=O)/C=C/c1cn(C)cn1)C[C@H]1C(C)=CC[C@H](C(C)C)[C@H]1/C=C\2COC1OCC(O)C(O)C1OC(C)=O (stereo not given in full)
TP [26]: 54%
TP [27]: 54%
IC50 [28]: 40 nM

N=C(N)NCCOc1ccc(C(=O)NC[C@H](NS(=O)(=O)c2ccccc2)C(=O)O)cc1[N+](=O)[O-]
Dose [29]: 30 ug/embryo

[H][C@]12Nc3c4cccc3[C@]13C1=C(N=C(O1)[C@H](C(C)C)NC(=O)[C@@H](NC(=O)[C@@H](O)C(C)C)Cc1ccc(c3c1)O2)c1nc(Cl)c(o1)-c1c(Cl)[nH]c2cccc-4c12 [DIAZONAMIDE A]
IC50 [30]: 5 nM
IC50 [31]: 5 nM
IC50 [32]: 5 nM
IC50 [33]: 5 nM
IC50 [34]: 5 nM
IC50 [35]: 5 nM

C=C(C=O)C[C@@H]1C[C@H](O)[C@]2(C)O[C@@H]3C[C@@H]4O[C@@H]5C[C@]6(C)O[C@]7(C)C(C)=CC(=O)O[C@H]7C[C@H]6O[C@@]5(C)C/C=C\[C@H]4O[C@H]3C[C@H]2O1 [TRUNCATED BREVETOXIN B]
IC50 [5]: > 10000 nM
IC50 [6]: > 10000 nM
Binding [7]: 18 nM

CC(C)[C@@H]1NC(=O)[C@@H](NC(=O)[C@H](O)C(C)C)Cc2ccc3c(c2)[C@]24C5=C(N=C1O5)c1nc(Cl)c(o1)-c1c(Cl)[nH]c5cccc(c15)-c1cccc2c1N[C@@H]4O3
IC50 [36]: 15 nM
IC50 [37]: 15 nM
IC50 [38]: 15 nM
IC50 [39]: 15 nM
IC50 [40]: 15 nM
IC50 [41]: 15 nM
